Test: Inhibition of yeast alpha glucosidase after 30 mins
Set-up: species or system Saccharomyces cerevisiae
In short: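 Baker's yeast α-glucosidase (0.04 U/mL) preincubated 30 min with inhibitor in 0.067 M K2HPO4/KH2PO4 buffer, pH 6.8, at 37 °C; inhibitor and substrate dissolved in DMSO, final DMSO 10%. Reaction started with 0.5 mM substrate, run 5 min at 37 °C, quenched with 0.1 M Na2CO3 (pH 9.8). Absorbance at 405 nm read immediately as hydrolysis rate; triplicate.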

SMILES | IC50 [µM]
C=C1C(=O)[C@@]2(C)CC[C@@H]3[C@]1(CC[C@H]1[C@@]3(C)CCC[C@@]1(C)C(=O)OCC)C2 | > 200
C[C@]12CC[C@H]3[C@]4(C)CCC[C@@](C)(C(=O)OCCO)[C@H]4CC[C@@]3(C1)[C@H](CO)[C@H]2O | > 200
C=CC(=O)O[C@@H]1C[C@]23CC[C@H]4[C@@](C)(CCC[C@@]4(C)C(=O)OCC)[C@@H]2CC[C@@]1(C)C3 | > 200
CCOC(=O)[C@]1(C)CCC[C@@]2(C)[C@@H]3CC[C@@]4(C)C[C@]3(CC[C@@H]21)[C@H](COC(C)=O)C4=O | > 200
CCOC(=O)[C@]1(C)CCC[C@@]2(C)[C@@H]3CC[C@@]4(C)C[C@]3(CC[C@@H]21)CC4=O | > 200
CCOC(=O)[C@]1(C)CCC[C@@]2(C)[C@@H]3CC[C@@]4(C)C[C@]3(CC[C@@H]21)[C@H](COC(=O)c1ccccc1)C4=O | > 200
C[C@@]12CC[C@@H]3[C@@](CC[C@H]4[C@@]3(C)CCC[C@@]4(C)C(=O)O)(CC(=O)O1)C2 | 139
C[C@]12CC[C@H]3[C@]4(C)CCC[C@@](C)(C(=O)O)[C@H]4CC[C@@]3(C1)[C@H](CO)[C@H]2O | 149
CCOC(=O)[C@]1(C)CCC[C@@]2(C)[C@@H]3CC[C@@]4(C)C[C@]3(CC[C@@H]21)[C@H](CO)C4=O | 143
C[C@@]12CC[C@@H]3[C@@](CC[C@H]4[C@@]3(C)CCC[C@@]4(C)C(=O)O)(C[C@@H]1N)C2 | > 200
C[C@@]12CC[C@@H]3[C@@](CC[C@H]4[C@@]3(C)CCC[C@@]4(C)C(=O)O)(C[C@H]1O)C2 | 156
C[C@@]12CC[C@@H]3[C@@](CC[C@H]4[C@@]3(C)CCC[C@@]4(C)C(=O)O)(CC1=O)C2 [ISOSTEVIOL] | > 200
C=CCOC(=O)[C@]1(C)CCC[C@@]2(C)[C@@H]3CC[C@@]4(C)C[C@]3(CC[C@@H]21)[C@H](CO)[C@H]4O | 143
C[C@]12CC[C@H]3[C@]4(C)CCC[C@@](C)(C(=O)OCc5ccccc5)[C@H]4CC[C@@]3(C1)[C@H](CO)[C@H]2O | > 200

These reach a lower IC50. Values come first.

IC50 [µM] | SMILES
132 | CCOC(=O)[C@]1(C)CCC[C@@]2(C)[C@@H]3CC[C@@]4(C)C[C@]3(CC[C@@H]21)[C@H](COC(C)=O)[C@H]4O
132 | CCOC(=O)[C@]1(C)CCC[C@@]2(C)[C@@H]3CC[C@@]4(C)C[C@]3(CC[C@@H]21)C[C@H]4O
118 | CCOC(=O)[C@]1(C)CCC[C@@]2(C)[C@@H]3CC[C@@]4(C)C[C@]3(CC[C@@H]21)CC(=O)O4
116 | CC(C)CCOC(=O)[C@]1(C)CCC[C@@]2(C)[C@@H]3CC[C@@]4(C)C[C@]3(CC[C@@H]21)[C@H](CO)[C@H]4O
114 | CC(C)(C)OC(=O)[C@]1(C)CCC[C@@]2(C)[C@@H]3CC[C@@]4(C)C[C@]3(CC[C@@H]21)[C@H](CO)[C@H]4O
114 | CCN[C@H]1C[C@]23CC[C@H]4[C@@](C)(CCC[C@@]4(C)C(=O)OCC)[C@@H]2CC[C@@]1(C)C3
112 | CCOC(=O)[C@]1(C)CCC[C@@]2(C)[C@@H]3CC[C@@]4(C)C[C@]3(CC[C@@H]21)[C@H](COC(=O)c1ccccc1)[C@H]4O
102 | CC(C)COC(=O)[C@]1(C)CCC[C@@]2(C)[C@@H]3CC[C@@]4(C)C[C@]3(CC[C@@H]21)[C@H](CO)[C@H]4O
97.2 | CC(C)OC(=O)[C@]1(C)CCC[C@@]2(C)[C@@H]3CC[C@@]4(C)C[C@]3(CC[C@@H]21)[C@H](CO)[C@H]4O
96.5 | COC(=O)[C@]1(C)CCC[C@@]2(C)[C@@H]3CC[C@@]4(C)C[C@]3(CC[C@@H]21)[C@H](CO)[C@H]4O
92.1 | C[C@@]12CC[C@@H]3[C@@](CC[C@H]4[C@@]3(C)CCC[C@@]4(C)C(=O)O)(C/C1=N/O)C2
91.2 | CCOC(=O)[C@]1(C)CCC[C@@]2(C)[C@@H]3CC[C@@]4(C)C[C@]3(CC[C@@H]21)C[C@@H]4N
88.9 | CCOC(=O)[C@]1(C)CCC[C@@]2(C)[C@@H]3CC[C@@]4(C)C[C@]3(CC[C@@H]21)C/C4=N\O
87.2 | CCCCOC(=O)[C@]1(C)CCC[C@@]2(C)[C@@H]3CC[C@@]4(C)C[C@]3(CC[C@@H]21)[C@H](CO)[C@H]4O
86.2 | CCOC(=O)[C@]1(C)CCC[C@@]2(C)[C@@H]3CC[C@@]4(C)C[C@]3(CC[C@@H]21)[C@H](CO)[C@H]4O
85.4 | CCCOC(=O)[C@]1(C)CCC[C@@]2(C)[C@@H]3CC[C@@]4(C)C[C@]3(CC[C@@H]21)[C@H](CO)[C@H]4O
83.2 | C[C@]12CC[C@@H]3[C@](CC[C@H]4[C@@]3(C)CCC[C@@]4(C)C(=O)O)(C1)c1c2[nH]c2ccccc12
81.6 | C[C@@]12CC[C@@H]3[C@@](CC[C@H]4[C@@]3(C)CCC[C@@]4(C)C(=O)O)(CC(=O)N1)C2 [ISOSTEVIOL LACTAM]
72.4 | CCOC(=O)[C@]1(C)CCC[C@@]2(C)[C@@H]3CC[C@@]4(C)C[C@]3(CC[C@@H]21)CC(=O)N4
68.2 | CCOC(=O)[C@]1(C)CCC[C@@]2(C)[C@@H]3CC[C@@]4(C)C[C@]3(CC[C@@H]21)c1c4[nH]c2ccccc12

— ChEMBL document CHEMBL1152716, “Stereoselective synthesis of bioactive isosteviol derivatives as alpha-glucosidase inhibitors” (Bioorg Med Chem, 2009)
